Source: ChEMBL document CHEMBL1148135, “Constituents of Chinese propolis and their antiproliferative activities” (J Nat Prod, 2002)
Counter-ions that a name gives are not always drawn. The source made the active and inactive calls. The rule behind the calls is not given here.

Tests used:
A549 = experiment: Antiproliferative activity against human A549 cells after 72 hrs by MTT assay; type: functional, cell-based; conditions: A549, 72 h
In short: (§1)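 Cells kept in Eagle's MEM with 10% fetal calf serum. 2500 cells per well were left to attach for 24 h at 37 °C under 5% CO2, then given varying concentrations for 72 h. Samples were dissolved in DMSO and diluted in medium (DMSO <0.1%). After 2 h with MTT, formazan was read at 550 nm. EC50 was taken from the mean of four wells.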

[1] = Antiproliferative activity against mouse B16-BL6 cells after 72 hrs by MTT assay; type: functional, cell-based; conditions: B16-BL6, 72 h; in short: as §1
HT-1080 = experiment: Antiproliferative activity against human HT1080 cells after 72 hrs by MTT assay; type: functional, cell-based; conditions: HT-1080, 72 h; in short: as §1
HeLa = experiment: Antiproliferative activity against human HeLa cells after 72 hrs by MTT assay; type: functional, cell-based; in short: as §1
[2] = Antiproliferative activity against mouse 26-L5 cells after 72 hrs by MTT assay; type: functional, cell-based
In short: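 Murine colon 26-L5 carcinoma cells kept in RPMI with 10% fetal calf serum. 2500 cells per well were left to attach for 24 h at 37 °C under 5% CO2, then exposed for 72 h to varying concentrations in medium, from a DMSO stock (<0.1% DMSO). MTT was added for 2 h and formazan read at 550 nm. EC50 was taken from the mean of four wells.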

[3] = DPPH radical scavenging activity after 30 mins; type: functional
In short: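 Samples in EtOH were vortexed with an equal volume of DPPH solution ([…] before mixing). Absorbance was read at 520 nm after 30 min.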

Structure (SMILES)	EC50 (A549)	EC50 [1]	EC50 (HT-1080)	EC50 (HeLa)	EC50 [2]	Activity [3]
CC[C@H](C)C(=O)O[C@H]1C(=O)c2c(O)cc(O)cc2O[C@@H]1c1ccccc1	160 µM	185 µM	143 µM	116 µM	78.9 µM	–
O=c1cc(-c2ccccc2)oc2cc(O)c(C/C=C/c3ccccc3)c(O)c12	> 270 µM	> 270 µM	> 270 µM	> 270 µM	> 270 µM	–
O=c1cc(-c2ccc(O)cc2)oc2cc(O)cc(O)c12 [APIGENIN]	101 µM	31.6 µM	36.6 µM	92.7 µM	25 µM	–
O=C(/C=C/c1ccc(O)c(O)c1)OCc1ccccc1 [BENZYL CAFFEATE]	35 µM	9.78 µM	9.74 µM	2.33 µM	1.01 µM	Active
COc1cc(/C=C/C(=O)OCc2ccccc2)ccc1O [BENZYL FERULATE]	92.8 µM	63.7 µM	46.7 µM	51.1 µM	46.4 µM	–
O=C(/C=C/c1ccc(O)c(O)c1)OCCc1ccccc1 [CAFFEIC ACID PHENETHYL ESTER]	27.9 µM	6.79 µM	9.5 µM	2.36 µM	0.3 µM	Active
O=c1cc(-c2ccccc2)oc2cc(O)cc(O)c12 [CHRYSIN]	233 µM	74.4 µM	94.9 µM	111 µM	109 µM	–
COc1cccc2c1C(=O)c1c(O)c3c(c(O)c1C2=O)C[C@@](O)(C(=O)CO)C[C@@H]3O[C@H]1C[C@H](N)[C@H](O)[C@H](C)O1 [DOXORUBICIN HYDROCHLORIDE]	0.04 µM	0.11 µM	0.02 µM	0.02 µM	0.02 µM	–
O=c1[nH]cc(F)c(=O)[nH]1 [FLUOROURACIL]	3.61 µM	1.23 µM	1.38 µM	0.23 µM	0.31 µM	–
O=c1c(O)c(-c2ccccc2)oc2cc(O)cc(O)c12 [GALANGIN]	93.6 µM	26.8 µM	35.7 µM	79 µM	19.2 µM	–
COc1ccc(/C=C/C(=O)O)cc1O [ISOFERULIC ACID]	> 515 µM	> 515 µM	> 515 µM	> 515 µM	> 515 µM	–
COc1cc(O)c2c(=O)c(O)c(-c3ccccc3)oc2c1 [IZALPININ]	> 350 µM	> 350 µM	> 350 µM	106 µM	30.3 µM	–
COc1ccc(/C=C/C(=O)O)cc1OC [O,O'-DIMETHYLCAFFEIC ACID]	> 480 µM	> 480 µM	> 480 µM	> 480 µM	> 480 µM	–
O=C1C[C@@H](c2ccccc2)Oc2cc(O)cc(O)c21 [PINOCEMBRIN]	229 µM	68 µM	92.4 µM	108 µM	75.6 µM	–
COc1cc(O)c2c(c1)O[C@H](c1ccccc1)CC2=O [PINOSTROBIN]	> 370 µM	111 µM	156 µM	202 µM	128 µM	–
COc1cc(O)c2c(=O)cc(-c3ccccc3)oc2c1 [TECHTOCHRYSIN]	> 370 µM	226 µM	358 µM	> 370 µM	273 µM	–
